Compound activity: PubChem BioAssay, The Scripps Research Institute Molecular Screening Center
Rows were chosen to be rich in hits. Some 2.8% of all compounds tested hit in one or more screens of this group.
PAFAH2 inh – inhibitors of human PAFAH2; recombinant PAFAH2, FP-rhodamine activity probe, fluorescence polarization; inhibition, % at 3.39 µM; 0.99% of 340,000 active; AID 492956;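 active = inhibition above the mean over all tested compounds plus 3 SD, cut at about 30% in these data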;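 note: inhibitors block probe labeling of enzyme so polarization drops; 0% = enzyme with DMSO and 100% = wells lacking PAFAH2 protein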
pPAFAH FP inh – pPAFAH (human) enzyme inhibition. Q13093. inhibition, % at 3.39 µM. 1.5% of 330,000 active. recombinant pPAFAH, FP-rhodamine probe fluorescence polarization. AID 463082;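 active = inhibition above the mean inhibition across the screen plus 3 SD, cut at about 25% in these data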;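 note: inhibitors block binding of the rhodamine activity-based probe so polarization drops; 0% = enzyme with DMSO and 100% = wells lacking pPAFAH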
mABHD4 FP – ABHD4 (mouse) inhibition, primary FP screen | inhibition, % at 8.92 µM | purified mABHD4, FP-Rh probe fluorescence polarization | Q8VD66 | 0.54% of 370,000 active;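 active = inhibition exceeding the mean over every tested compound plus 3 SD, cut at about 30% in these data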;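 note: 0% = plate median of compound wells and 100% = S159A mutant with DMSO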
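Assay system: mouse ABHD4 enzyme, wild type / Also added: fluorescent activity-based probe FP-Rh / Doses: single nominal dose of 8.92 µM, 0.89% DMSO final / Timing: 45 min compound pre-incubation plus 60 min probe step, 25 °C / Signal: FP readout, ex 525 nm / em 598 nm / Control set: S159A mutant/DMSO as 100%, compound-well median as 0%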
HTRA1 inh – inhibitors of human serine peptidase HTRA1. recombinant HTRA1, FP-rhodamine activity-based probe, fluorescence polarization. inhibition, % at 5.96 µM. 0.5% of 340,000 active. AID 504803; in the data active = inhibition above about 36%;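 note: 0% = enzyme with DMSO and 100% = wells lacking enzyme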
PAFAH1B3 FP inh – blocks human PAF acetylhydrolase 1B catalytic subunit 3. Q15102. recombinant PAFAH1B3, FP-rhodamine probe, fluorescence polarization. inhibition, % at 3.39 µM. 0.28% of 340,000 active;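 active = inhibition above the screen-wide average of all tested compounds plus 3 SD, cut at about 25% in these data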;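 note: 0% = enzyme with DMSO only and 100% = wells lacking PAFAH1B3 protein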
Target sequence (Q15102 whole entry, looked up): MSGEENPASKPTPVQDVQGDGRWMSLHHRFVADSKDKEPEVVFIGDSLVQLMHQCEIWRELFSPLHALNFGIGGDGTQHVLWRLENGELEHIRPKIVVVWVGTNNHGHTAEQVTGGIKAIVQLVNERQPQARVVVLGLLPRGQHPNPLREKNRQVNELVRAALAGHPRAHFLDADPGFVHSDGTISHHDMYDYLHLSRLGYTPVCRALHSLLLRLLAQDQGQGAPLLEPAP
PAFAH1B2 FP inh – inhibitors of human PAFAH1B2 | recombinant PAFAH1B2, FP-rhodamine activity probe, fluorescence polarization | AID 492953 | 1.2% of 340,000 active | inhibition, % at 3.39 µM;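 active = inhibition above the mean of all tested compounds plus 3 SD, cut at about 24% in these data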;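 note: 0% = enzyme with DMSO and 100% = wells lacking PAFAH1B2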
Target sequence (P68402 whole entry, looked up): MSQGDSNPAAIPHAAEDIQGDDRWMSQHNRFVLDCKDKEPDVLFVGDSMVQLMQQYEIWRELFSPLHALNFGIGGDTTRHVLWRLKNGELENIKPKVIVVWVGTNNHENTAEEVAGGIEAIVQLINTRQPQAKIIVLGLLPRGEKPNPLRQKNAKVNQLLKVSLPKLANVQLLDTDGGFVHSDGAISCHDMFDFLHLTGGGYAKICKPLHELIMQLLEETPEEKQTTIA
pPAFAH FP conf – pPAFAH (human) inhibition, confirmed | shares compounds with pPAFAH FP inh | recombinant pPAFAH, FP-Rh probe fluorescence polarization | inhibition, % at 3.39 µM | 72% of 2,300 active | AID 463230;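 active = mean inhibition of the triplicate above the hit cutoff set for the earlier primary screen, cut at about 25% in these data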;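 note: 0% = enzyme with DMSO and 100% = wells lacking pPAFAH enzyme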
* = called active by the depositor; x = no result given.

SMILES	PAFAH2 inh	pPAFAH FP inh	mABHD4 FP	HTRA1 inh	PAFAH1B3 FP inh	PAFAH1B2 FP inh	pPAFAH FP conf
Cc1cc(C(=O)N/N=C2\CC(=O)c3ccccc32)c(C)n1-c1ccc(F)cc1	1	42*	25	30	14	2	32*
Cn1c(=O)c2cc(S(=O)(=O)N3CCN(CCO)CC3)ccc2n(C)c1=O	x	x	3	x	x	x	x
CC(NC(=O)COC(=O)/C=C/c1ccc([N+](=O)[O-])cc1)c1ccccc1 (stereo not drawn)	12	11	-1	-2	-2	-4	x
Oc1cccc(/C=N/NC(=S)NCCN2CCOCC2)c1O	-1	41*	14	3	17	7	6
C[C@@H]1COc2cc(Br)ccc2S(=O)(=O)N1Cc1cn(Cc2ccc(F)cc2)nn1	x	x	2	x	x	x	x
CN(C)c1ccc(NC(=O)CSc2nc3ccccc3c(=O)n2C2CCCCC2)cc1	1	34*	19	7	12	4	x
Oc1c(Br)cc(Br)c(/C=N/n2c(-c3ccccc3)n[nH]c2=S)c1Br	31*	42*	9	3	1	9	53*
Cc1csc(NC(=O)c2c(-c3c(Cl)cccc3Cl)noc2C)n1	2	3	7	-11	2	3	x
Cc1cccc(-c2nnc(SCc3cccc4ccccc34)n2-c2ccc(Cl)cc2)c1	x	x	0	x	x	x	x
Cc1cccc(N=C2NC(=O)/C(=C/C=C/c3ccco3)S2)c1	32*	50*	-1	11	27*	10	25*
COc1ccc(CNC(=O)COC(=O)/C=C/c2ccco2)cc1	4	5	-2	-2	0	-4	x
Oc1ccccc1-c1cc(C(F)(F)C(F)F)[nH]n1	-1	16	-9	-6	6	1	x
CC(C)(C)c1cc(NCCCn2ccnc2)n2ncc(-c3ccc(Cl)cc3)c2n1	4	39*	12	7	5	0	19
COc1cc(N2C(=O)NC3CC2(C)Oc2ccccc23)cc(OC)c1OC (stereo not drawn)	-5	35*	-3	1	9	4	2
Cc1cc(/C=C2/SC(=S)N(c3cccc(C(F)(F)F)c3)C2=O)c(C)n1-c1cccnc1	24	44*	x	-19	-6	0	42*
Cc1nc2cc(C(=O)N3CCN(C(=O)C(C)(C)C)CC3)ccc2n1C1CCCC1	x	x	4	x	x	x	x
COc1ccc(C2CC2/C(C)=N/OC(=O)C2CC2)cc1 (stereo not drawn)	5	5	-2	3	9	-2	x
COc1ccccc1NC(=O)COC(=O)c1ccc([N+](=O)[O-])s1	38*	37*	-1	33	26*	12	6
COCCNC(=O)/C(C#N)=C/c1cc(C)n(-c2ccc(C)cc2)c1C	8	55*	-5	2	7	1	52*
O=c1oc2c(CN3CCCCC3)c(O)ccc2c2c1CCCC2	0	38*	8	6	-5	-1	5
N#Cc1ccc(Cn2ccc3ccc(-c4ccc5ccn(Cc6ccc(C#N)cc6)c5c4)cc32)cc1	x	x	6	x	x	x	x
COC(=O)c1cc(C2(c3c[nH]c4ccccc34)CCN(C(=O)OC(C)(C)C)CC2)n2ccccc12	x	x	-30	x	x	x	x
O=C(CNS(=O)(=O)c1ccc(F)cc1)N1CCN(c2ccccn2)CC1	x	x	1	x	x	x	x
COc1ccccc1OCC(=O)N(Cc1nc(-c2ccc(Cl)cc2)no1)C(C)C	7	10	-9	-8	0	5	x
O=C(COC(=O)c1ccc([N+](=O)[O-])cc1)NC12CC3CC(CC(C3)C1)C2	16	4	11	-5	4	16	x
SMILES	PAFAH2 inh	pPAFAH FP inh	mABHD4 FP	HTRA1 inh	PAFAH1B3 FP inh	PAFAH1B2 FP inh	pPAFAH FP conf
O=C1N/C(=N\S(=O)(=O)c2ccccc2)S/C1=C\c1cc([N+](=O)[O-])ccc1O	31*	41*	25	0	43*	38*	49*
Oc1nc(Nc2cccc(Cl)c2)sc1/C=C1\C=Nc2ccccc21	-4	37*	-6	-21	15	10	29*
COc1ccc(NC(=O)COC(=O)/C=C/c2cccs2)c(OC)c1	12	7	9	-8	13	7	x
CCc1c(C)nc2ncnn2c1N1CCCC(C(=O)NCc2ccco2)C1 (stereo not drawn)	1	57*	7	-3	-7	-1	4
O=C(NC(Cc1ccccc1)C(=O)N1CCN(S(=O)(=O)c2ccccc2)CC1)c1ccccc1 (stereo not drawn)	1	-6	-1	-14	-7	8	x
CN(Cc1nccs1)C(=O)C1CCC(=O)N(Cc2ccccc2F)C1 (stereo not drawn)	-2	4	5	0	2	1	x
O=C(CC1CC2CCC1C2)OCC(=O)c1c[nH]c2ccccc12 (stereo not drawn)	-5	4	-41	-28	-4	-2	x
COc1ccc(N2CCN(C(=O)c3ccc(CS(=O)Cc4ccc(Cl)cc4)o3)CC2)cc1 (stereo not drawn)	1	36*	-14	1	-1	3	28*
CC1CCN(S(=O)(=O)c2ccc(Br)s2)CC1	-7	-1	1	-1	-1	29*	x
O=C(CNC(c1ccccc1)c1ccccc1)Nc1ccccc1F	6	47*	-3	-34	-4	6	-4
Cn1cccc1/C=N/N1CCN(Cc2cccc3ccccc23)CC1	13	46*	-3	9	-2	-1	3
CCOC(=O)c1cc(-c2ccc(/C=C3/C(=O)NC(=O)C(C#N)=C3C)o2)ccc1Cl	22	46*	4	8	17	8	48*
CC1=NN(c2ccccc2)C(=O)/C1=C/c1c(O)n(-c2ccc(F)c(Cl)c2)[nH]c1=O	x	75*	x	x	x	x	47*
Nc1ccc(S(=O)(=O)N2CCc3ccccc32)cc1	2	9	-4	-3	2	7	x
CCCCNC(=O)c1sc(=S)n2c1[nH]c(=O)c1ccc(C(=O)NCCc3ccc(OC)c(OC)c3)cc12	12	40*	x	3	18	20	42*
O=C1/C(=C\c2cccc([N+](=O)[O-])c2O)SC(=S)N1Cc1ccccc1	2	35*	-27	9	-12	-1	77*
O=C1CC(c2ccc(O)c(O)c2)Oc2c1ccc(O)c2O (stereo not drawn)	50*	60*	28	34	19	12	60*
O=C(N/N=C/c1cccc(F)c1)c1cc(-c2ccco2)nc2ccccc12	8	39*	3	1	9	2	21
CC1CCN(C(=O)COC(=O)c2ccc(Cl)nc2)CC1	2	3	5	5	7	5	x
